Measured values: ChEMBL document CHEMBL2429834, “Potent histone deacetylase inhibitors derived from 4-(aminomethyl)-N-hydroxybenzamide with high selectivity for the HDAC6 isoform” (J Med Chem, 2013)

Legend:
[1] = target: T1, Matrix metalloproteinase-17 (Homo sapiens) (UniProt Q9ULZ9); assay: Inhibition of MMP4 (unknown origin)
T1 sequence (whole entry): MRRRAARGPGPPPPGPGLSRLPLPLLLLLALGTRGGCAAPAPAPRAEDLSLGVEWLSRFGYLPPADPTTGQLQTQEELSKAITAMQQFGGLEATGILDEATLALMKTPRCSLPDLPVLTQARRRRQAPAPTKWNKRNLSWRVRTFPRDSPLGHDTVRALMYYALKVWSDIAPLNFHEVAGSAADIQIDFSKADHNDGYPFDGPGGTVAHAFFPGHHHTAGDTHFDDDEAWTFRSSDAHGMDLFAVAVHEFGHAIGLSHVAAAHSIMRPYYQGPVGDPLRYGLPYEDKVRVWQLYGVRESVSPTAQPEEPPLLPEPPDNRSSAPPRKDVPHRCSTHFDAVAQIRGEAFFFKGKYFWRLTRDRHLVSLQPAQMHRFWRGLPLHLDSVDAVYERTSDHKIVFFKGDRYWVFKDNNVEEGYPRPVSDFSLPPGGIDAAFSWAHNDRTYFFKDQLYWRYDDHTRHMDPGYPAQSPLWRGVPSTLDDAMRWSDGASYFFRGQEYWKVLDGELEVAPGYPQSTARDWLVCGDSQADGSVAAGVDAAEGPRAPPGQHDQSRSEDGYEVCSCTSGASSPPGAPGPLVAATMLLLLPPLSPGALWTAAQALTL

[2] = Permeability in human Caco2 cells at pH 7.4; type: ADME, cell-based; conditions: Caco-2, pH 7.4, read-out: permeability
[3] = target: T2, Protein deacetylase HDAC6 (Homo sapiens) (UniProt Q9UBN7); assay: Inhibition of HDAC6 in human HeLa cells assessed as inhibition of acetyl histone hydrolysis at 10 uM after 24 hrs by immunofluorescence assay relative to control; type: cell-based
T2 sequence (whole entry): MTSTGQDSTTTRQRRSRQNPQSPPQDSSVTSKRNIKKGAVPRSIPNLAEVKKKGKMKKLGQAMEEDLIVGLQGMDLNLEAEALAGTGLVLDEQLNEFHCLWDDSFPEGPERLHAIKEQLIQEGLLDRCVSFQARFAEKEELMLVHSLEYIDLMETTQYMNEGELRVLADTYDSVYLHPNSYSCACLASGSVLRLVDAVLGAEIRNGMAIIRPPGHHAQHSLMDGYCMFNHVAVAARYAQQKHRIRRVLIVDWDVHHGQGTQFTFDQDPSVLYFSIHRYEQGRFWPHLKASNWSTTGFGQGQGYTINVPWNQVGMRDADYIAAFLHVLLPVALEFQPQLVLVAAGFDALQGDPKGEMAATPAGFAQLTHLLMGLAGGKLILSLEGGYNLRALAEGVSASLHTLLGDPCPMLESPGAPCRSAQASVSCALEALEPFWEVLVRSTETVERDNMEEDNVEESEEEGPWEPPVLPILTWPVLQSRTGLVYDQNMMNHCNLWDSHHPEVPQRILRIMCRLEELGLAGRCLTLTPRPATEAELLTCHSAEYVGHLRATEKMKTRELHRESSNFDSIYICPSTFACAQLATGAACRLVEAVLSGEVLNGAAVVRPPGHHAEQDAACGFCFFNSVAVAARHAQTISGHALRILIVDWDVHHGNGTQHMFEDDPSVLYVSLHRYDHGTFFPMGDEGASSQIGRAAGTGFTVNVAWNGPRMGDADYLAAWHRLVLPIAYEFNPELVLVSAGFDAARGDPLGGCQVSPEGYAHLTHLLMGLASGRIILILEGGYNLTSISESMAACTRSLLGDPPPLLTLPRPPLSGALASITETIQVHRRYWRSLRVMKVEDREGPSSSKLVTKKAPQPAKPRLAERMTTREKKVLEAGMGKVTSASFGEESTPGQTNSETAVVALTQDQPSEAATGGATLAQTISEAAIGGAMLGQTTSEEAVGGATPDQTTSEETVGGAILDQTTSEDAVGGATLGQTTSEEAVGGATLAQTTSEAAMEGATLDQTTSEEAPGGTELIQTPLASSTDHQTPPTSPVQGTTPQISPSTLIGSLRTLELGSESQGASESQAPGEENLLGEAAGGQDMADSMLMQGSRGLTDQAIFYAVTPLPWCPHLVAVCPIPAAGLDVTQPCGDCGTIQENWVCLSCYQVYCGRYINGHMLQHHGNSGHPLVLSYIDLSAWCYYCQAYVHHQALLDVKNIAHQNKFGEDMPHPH
In short: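 HeLa cells (8000/well, MEM with 10% FBS) given compound 24 h (histone) or 6 h (tubulin). Fixed in 4% paraformaldehyde, permeabilized with 0.5% Triton X-100, stained with anti-acetyl-lysine or anti-acetyl-tubulin and Alexa 488 secondary plus Hoechst. Imaged at nine sites per well, 20×; percent inhibition relative to 0.2% DMSO controls.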

SMILES	INH [1] [µM]	Papp [2] [×10⁻⁶ cm/s]	inhibition [3] [%]
Cn1cccc1C(=O)N1CCc2cc(C(=O)NO)ccc2C1	> 100	22	–
Cn1cccc1C(=O)NCc1ccc(C(=O)NO)cc1	–	–	26
